Experimental data: ChEMBL document CHEMBL1123129, “Hypolipidemic activity of indan-1,3-dione derivatives in rodents” (J Med Chem, 1985)

Assays:
[1] = target: T1, ATP-citrate synthase (Mus musculus) (UniProt Q91V92); assay: In Vitro evaluation for the CF1 liver enzyme activity on ATP-Citrate Lyase exchange at concentration 50 uM
T1 sequence (whole entry): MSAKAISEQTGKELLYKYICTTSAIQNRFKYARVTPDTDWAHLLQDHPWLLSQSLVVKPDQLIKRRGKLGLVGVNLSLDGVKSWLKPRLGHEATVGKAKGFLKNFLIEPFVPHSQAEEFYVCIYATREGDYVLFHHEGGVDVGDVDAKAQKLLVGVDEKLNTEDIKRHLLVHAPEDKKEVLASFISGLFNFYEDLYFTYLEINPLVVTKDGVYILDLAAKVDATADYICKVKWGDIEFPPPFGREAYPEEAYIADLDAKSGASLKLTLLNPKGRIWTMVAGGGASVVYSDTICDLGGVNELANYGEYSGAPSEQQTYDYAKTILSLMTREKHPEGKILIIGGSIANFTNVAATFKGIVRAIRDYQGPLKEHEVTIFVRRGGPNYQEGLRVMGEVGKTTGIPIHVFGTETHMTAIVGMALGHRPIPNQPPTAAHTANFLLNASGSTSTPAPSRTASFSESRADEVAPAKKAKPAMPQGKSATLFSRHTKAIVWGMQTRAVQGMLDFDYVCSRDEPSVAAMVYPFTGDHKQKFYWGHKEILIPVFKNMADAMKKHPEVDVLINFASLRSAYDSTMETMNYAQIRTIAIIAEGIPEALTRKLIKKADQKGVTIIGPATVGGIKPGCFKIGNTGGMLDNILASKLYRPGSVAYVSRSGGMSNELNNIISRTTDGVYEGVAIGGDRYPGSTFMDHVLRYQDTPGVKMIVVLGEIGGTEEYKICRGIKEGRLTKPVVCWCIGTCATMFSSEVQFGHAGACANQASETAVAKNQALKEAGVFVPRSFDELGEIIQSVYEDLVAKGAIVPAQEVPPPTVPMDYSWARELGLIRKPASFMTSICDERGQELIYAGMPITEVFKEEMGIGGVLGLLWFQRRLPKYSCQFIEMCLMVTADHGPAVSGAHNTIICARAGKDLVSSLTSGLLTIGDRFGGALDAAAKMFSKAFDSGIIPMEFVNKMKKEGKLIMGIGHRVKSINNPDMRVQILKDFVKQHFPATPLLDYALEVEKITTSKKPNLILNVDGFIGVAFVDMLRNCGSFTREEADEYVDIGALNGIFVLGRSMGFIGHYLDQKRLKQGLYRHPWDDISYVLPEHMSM
How it was run: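 Liver was taken from CF1 male mice and made into 10% homogenates, which were incubated with test compound at 50, 100 or 200 µM. Each enzyme was assayed by its literature method, and protein was measured by Lowry. N = 6. Activity is expressed as % of untreated control ± SD.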

[2] = target: T2, 3-hydroxy-3-methylglutaryl-coenzyme A reductase (Mus musculus) (UniProt Q01237); assay: In Vivo effect for the hypolipidemic activity on HMG-CoA reductase in CF1 mice after 16 days of oral administration at a dose of 20 mg/kg; type: organism-based; parameters: dose 20 mg/kg
T2 sequence (whole entry): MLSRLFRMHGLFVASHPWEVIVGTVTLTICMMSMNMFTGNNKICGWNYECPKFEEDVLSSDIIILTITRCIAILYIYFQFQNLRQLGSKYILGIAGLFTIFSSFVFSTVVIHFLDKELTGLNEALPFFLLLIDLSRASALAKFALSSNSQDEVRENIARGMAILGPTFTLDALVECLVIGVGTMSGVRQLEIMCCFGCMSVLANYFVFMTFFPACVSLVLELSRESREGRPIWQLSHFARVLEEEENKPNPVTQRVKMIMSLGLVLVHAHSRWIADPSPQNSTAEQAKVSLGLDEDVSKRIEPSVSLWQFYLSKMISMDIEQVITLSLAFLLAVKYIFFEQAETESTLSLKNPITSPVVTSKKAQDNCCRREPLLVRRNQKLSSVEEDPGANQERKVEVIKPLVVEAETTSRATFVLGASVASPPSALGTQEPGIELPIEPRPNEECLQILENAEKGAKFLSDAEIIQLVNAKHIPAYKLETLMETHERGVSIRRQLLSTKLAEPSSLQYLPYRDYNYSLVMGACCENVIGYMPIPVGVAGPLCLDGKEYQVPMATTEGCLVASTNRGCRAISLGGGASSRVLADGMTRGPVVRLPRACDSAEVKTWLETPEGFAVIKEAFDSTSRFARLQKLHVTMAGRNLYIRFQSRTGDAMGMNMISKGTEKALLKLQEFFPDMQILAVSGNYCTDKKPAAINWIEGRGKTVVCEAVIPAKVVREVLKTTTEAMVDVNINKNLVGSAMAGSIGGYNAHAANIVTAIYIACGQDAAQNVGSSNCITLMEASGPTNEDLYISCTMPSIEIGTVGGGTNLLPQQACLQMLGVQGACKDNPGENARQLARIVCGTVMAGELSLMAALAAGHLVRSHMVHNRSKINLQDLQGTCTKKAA
How it was run: (§1)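 CF1 male mice are dosed orally at 10–60 mg/kg per day for 16 days, with 1% CMC as the control vehicle. Liver is homogenized at 10% in 0.25 M sucrose + 0.001 M EDTA, pH 7.2. Enzymes are assayed by literature methods, with Lowry protein. Activity is given as % of control (X ± SD, N = 6), with p from Student's t test.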

[3] = target: T3, Sterol O-acyltransferase 1 (Mus musculus) (UniProt Q61263); assay: In Vivo effect for the hypolipidemic activity on Acyl-COA cholesterol acyltransferase in CF1 mice after 16 days of oral administration at a dose of 20 mg/kg; type: functional, organism-based; parameters: dose 20 mg/kg; how it was run: as §1
T3 sequence (whole entry): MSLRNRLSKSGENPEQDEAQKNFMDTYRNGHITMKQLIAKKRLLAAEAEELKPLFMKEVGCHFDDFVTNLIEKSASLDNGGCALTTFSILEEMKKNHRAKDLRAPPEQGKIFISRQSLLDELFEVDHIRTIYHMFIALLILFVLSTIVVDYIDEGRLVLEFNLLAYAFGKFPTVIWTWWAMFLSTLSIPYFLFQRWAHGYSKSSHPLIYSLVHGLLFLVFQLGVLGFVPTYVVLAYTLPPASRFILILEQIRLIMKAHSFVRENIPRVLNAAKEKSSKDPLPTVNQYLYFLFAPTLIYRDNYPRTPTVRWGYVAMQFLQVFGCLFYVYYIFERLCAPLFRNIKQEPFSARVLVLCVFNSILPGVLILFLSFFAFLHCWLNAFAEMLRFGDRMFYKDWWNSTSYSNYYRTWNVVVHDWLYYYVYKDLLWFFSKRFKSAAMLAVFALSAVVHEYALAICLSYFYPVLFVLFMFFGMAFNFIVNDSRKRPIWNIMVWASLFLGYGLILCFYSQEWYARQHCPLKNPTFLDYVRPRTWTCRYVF

Rattus norvegicus = assay: Compound was evaluated for the hypolipidemic activity at 20 mg/kg per day orally for 14 days on phospholipids content in rat LDL; type: functional; details: route oral
How it was run: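 Male Sprague–Dawley rats (~300 g) were dosed orally each day. Blood was drawn from the abdominal vein. Lipoprotein fractions (chylomicron, VLDL, LDL, HDL) were separated by the Hatch–Lees and Havel methods. Each fraction was assayed for cholesterol, triglyceride (enzymatic kit), neutral lipids, phospholipids and Lowry protein. Values are % of 1% CMC vehicle control, N = 6.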

Question: Which results are given for `COc1ccc(C2C(=O)c3ccccc3C2=O)cc1` [ANISINDIONE]?
Answer: Control [1]: 72%; Control [2]: 114%; Control [3]: 48%; Control (Rattus norvegicus): 204%
